Where “and” joins values, the source holds several entries; their conditions need not be identical. Identical values can stand only once. Like-named read-outs stand apart in the source and are kept apart here.
How the values were obtained:
[1] = biological target: CR8 (DxDxD) domain of LRP (Homo sapiens, UniProt Q07954); experiment: Tryptophan fluorescence titration of amino acid ligands with CR8 domain; type: binding; conditions: for fold weaker Kd than lysine methyl ester: pH 5.5, I=0.02; for ΔG^u: unitary free energy; for slope of Debye–Hückel plot (−zA×zB): ionic-strength-dependence of binding
CR8 (DxDxD) domain of LRP, sequence (Q07954 1060-1099 limits assumed): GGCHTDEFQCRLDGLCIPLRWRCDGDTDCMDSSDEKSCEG

[2] = test system: cluster II CR domains of LRP; experiment: Fluorescence titrations, summary statements across several CR domains; type: binding
In short: (§1)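 Each CR domain (1–3 μM) was titrated at 298 K in buffer with 1 mM Ca2+ and 0.1% PEG 8000: 20 mM Mes at pH 5.5 or 20 mM Tris/HCl at pH 7.4, with NaCl set to the target ionic strength. Tryptophan emission (λex 280 nm) was read at the wavelength of maximal change and averaged over 120 s, with blank and dilution correction. Kd came from a non-linear single-site fit, using the protonated ligand fraction.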

[3] = biological target: CR5 (DxDDD) domain of LRP (Homo sapiens, UniProt Q07954); experiment: Tryptophan fluorescence titration of amino acid ligands with CR5 domain; type: binding; conditions: for ΔG^u: unitary free energy
CR5 (DxDDD) domain of LRP, sequence (Q07954 934-973 limits assumed): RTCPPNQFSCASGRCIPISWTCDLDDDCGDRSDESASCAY
In short: as §1

[4] = biological target: D1085A (DxxxD) CR8 variant (Homo sapiens, UniProt Q07954, D1085A); experiment: Tryptophan fluorescence titration of amino acid ligands with CR8 variant D1085A; type: binding; conditions: for Kd: I=0.02, pH 5.5, 298 K; for ΔG^u: unitary free energy
D1085A (DxxxD) CR8 variant, sequence (Q07954 1060-1099 D1085A limits assumed): as the sequence (Q07954 1060-1099 limits assumed) above, with D26A counted along it
In short: as §1

[5] = biological target: CR3 (DxDxD) domain of LRP (Homo sapiens, UniProt Q07954); experiment: Tryptophan fluorescence titration of amino acid ligands with CR3 domain; type: binding; conditions: for ΔG^u: unitary free energy
CR3 (DxDxD) domain of LRP, sequence (Q07954 852-892 limits assumed): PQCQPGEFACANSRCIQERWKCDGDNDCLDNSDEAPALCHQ
In short: as §1

[6] = cited from earlier work
[7] = pKa values used for correction of ligand concentration; type: physicochemical; conditions: pH 5.5
[8] = physiological ionic strength, binding favoured at pH 7.4
[9] = CR3, CR5 and CR8, I=0.02, both pH values
[10] = irrespective of ionic strength or pH, results not shown
[11] = Table 3, pH 7.4, ionic strength not given

COC(=O)[C@H](C)N [Alanine methyl ester]
Kd [1]: 4900 ± 250 µM | ΔG° ([1]; Table 3, pH 5.5): -3.15 kcal/mol | fold weaker Kd than lysine methyl ester [1]: 28 fold | ΔΔG° compared with lysine methyl ester ([2]; CR5 and CR8): 1.86 to 1.98 kcal/mol | Kd [3]: 4100 ± 240 µM | ΔG° ([3]; Table 3, pH 5.5): -3.25 kcal/mol | fold weaker Kd than lysine methyl ester ([3]; pH 5.5): 23 fold

COC(=O)[C@@H](N)CCCN=C(N)N [Arginine methyl ester]
ΔG° ([1]; I=0.02, pH 5.5): -5.02 kcal/mol | Kd ([1]; I=0.02, pH 5.5, 298 K): 210 ± 10 µM | ΔG° ([1]; I=0.02, pH 7.4): -4.68 kcal/mol | ΔG° ([1]; I=0.17, pH 5.5): -4.23 kcal/mol | Kd ([1]; I=0.17, pH 5.5, 298 K): 780 ± 10 µM | ΔG° ([1]; I=0.17, pH 7.4): -4.42 kcal/mol | ΔG^u ([1]; I=0.02, pH 5.5): -7.39 kcal/mol | ΔG^u ([1]; I=0.02, pH 7.4): -7.05 kcal/mol | ΔG^u ([1]; I=0.17, pH 5.5): -6.6 kcal/mol | ΔG^u ([1]; I=0.17, pH 7.4): -6.79 kcal/mol | ΔG° ([4]; I=0.02, pH 5.5): -3.49 kcal/mol | Kd [4]: 2800 ± 110 µM | ΔG° ([4]; I=0.02, pH 7.4): -3.13 kcal/mol | ΔG^u ([4]; I=0.02, pH 5.5): -5.86 kcal/mol | ΔG^u ([4]; I=0.02, pH 7.4): -5.5 kcal/mol | ΔG° ([3]; I=0.02, pH 5.5): -4.83 kcal/mol | Kd ([3]; I=0.02, pH 5.5, 298 K): 290 ± 10 µM | ΔG° ([3]; I=0.02, pH 7.4): -4.42 kcal/mol | ΔG° ([3]; I=0.17, pH 5.5): -4.18 kcal/mol | Kd ([3]; I=0.17, pH 5.5, 298 K): 840 ± 50 µM | ΔG° ([3]; I=0.17, pH 7.4): -4.25 kcal/mol | difference in ΔG° between pH 5.5 and 7.4 [3, 8]: 0.3 kJ/mol | ΔG^u ([3]; I=0.02, pH 5.5): -7.19 kcal/mol | ΔG^u ([3]; I=0.02, pH 7.4): -6.76 kcal/mol | ΔG^u ([3]; I=0.17, pH 5.5): -6.55 kcal/mol | ΔG^u ([3]; I=0.17, pH 7.4): -6.62 kcal/mol | ΔG° ([5]; I=0.02, pH 5.5): -4.33 kcal/mol | Kd ([5]; I=0.02, pH 5.5, 298 K): 680 ± 70 µM | ΔG° ([5]; I=0.02, pH 7.4): -4.25 kcal/mol | ΔG° ([5]; I=0.17, pH 5.5): -3.66 kcal/mol | Kd ([5]; I=0.17, pH 5.5, 298 K): 2090 ± 160 µM | ΔG° ([5]; I=0.17, pH 7.4): -4.23 kcal/mol | ΔG^u ([5]; I=0.02, pH 5.5): -6.69 kcal/mol | ΔG^u ([5]; I=0.02, pH 7.4): -6.62 kcal/mol | ΔG^u ([5]; I=0.17, pH 5.5): -6.02 kcal/mol | ΔG^u ([5]; I=0.17, pH 7.4): -6.6 kcal/mol

COC(=O)[C@@H](N)Cc1c[nH]cn1 [Histidine methyl ester]
ΔG° ([1]; Table 3, pH 5.5): -4.83 kcal/mol | pKa ([6]; side chain (imidazole)): 5.33 | ΔG° ([4]; Table 3, pH 5.5): -3.18 kcal/mol | fraction of the imidazole protonated [7]: ~ 40% | ΔΔG° compared with lysine methyl ester ([2]; four domains, pH 5.5 and low ionic strength): 0.14 to 0.48 kcal/mol | ΔG° ([3]; Table 3, pH 5.5): -4.76 kcal/mol | ΔG° ([5]; Table 3, pH 5.5): -3.99 kcal/mol

COC(=O)[C@@H](N)CCCCN [Lysine methyl ester]
ΔG° ([1]; 298 K, pH 7.4, I=0.17, from interpolated Kd): -4.66 kcal/mol | ΔG° ([1]; I=0.02, pH 5.5): -5.14 kcal/mol | Kd ([1]; I=0.02, pH 5.5, 298 K): 170 ± 10 µM | ΔG° ([1]; I=0.02, pH 7.4): -5.11 kcal/mol | ΔG° ([1]; I=0.17, pH 5.5): -4.42 kcal/mol | Kd ([1]; I=0.17, pH 5.5, 298 K): 570 ± 20 µM | ΔG° ([1]; I=0.17, pH 7.4): -4.71 kcal/mol | blue shift of CR8 tryptophan fluorescence ([1]; at saturation (Figure 2)): approximately 7 nm | slope of Debye–Hückel plot (−zA×zB) ([1]; pH 5.5): 2.2 | maximum quench of CR8 fluorescence at saturation ([1]; pH 7.4, I=0.17, 294 K (Figure 2)): 66% | ΔS° ([1]; pH 7.4, I=0.17, van't Hoff analysis): 29 J·K^−1·mol^−1 | slope of Debye–Hückel plot (−zA×zB) ([1]; pH 7.4): 1.5 and 1.53 | ΔG ([1]; physiological conditions of 310 K and I=0.17, pH 7.4): -4.57 kcal/mol | Kd ([1]; read-out: interpolated Kd, 298 K, pH 7.4, I=0.17, from van't Hoff plot): 380 µM | ΔG^u ([1]; I=0.02, pH 5.5): -7.5 kcal/mol | ΔG^u ([1]; I=0.02, pH 7.4): -7.46 kcal/mol | ΔG^u ([1]; I=0.17, pH 5.5): -6.79 kcal/mol | ΔG^u ([1]; I=0.17, pH 7.4): -7.07 kcal/mol | ΔH° ([1]; van't Hoff plot 279–310 K, pH 7.4, I=0.17): -2.56 kcal/mol | pKa ([6]; α-amino group): 7.2 | Kd of D1085A, fold higher than for N^α-acetyl-lysine methyl ester [4]: ~ 3 fold | ΔG° ([4]; I=0.02, pH 5.5): -3.32 kcal/mol | Kd [4]: 3700 ± 130 µM | ΔG° ([4]; I=0.02, pH 7.4): -3.27 kcal/mol | fold decrease of Kd compared with N^α-acetyl-lysine methyl ester ([4]; pH 5.5 and I=0.02): less than 4 fold | ΔG^u ([4]; I=0.02, pH 5.5): -5.69 kcal/mol | ΔG^u ([4]; I=0.02, pH 7.4): -5.64 kcal/mol | fold reduction in Kd compared with N^α-acetyl-lysine methyl ester [2, 9]: 5–18 fold | increase in ΔG° compared with N^α-acetyl-lysine methyl ester [2, 9]: 1.03 to 1.72 kcal/mol | ΔG° ([3]; I=0.02, pH 5.5): -5.11 kcal/mol | Kd ([3]; I=0.02, pH 5.5, 298 K): 180 ± 10 µM | ΔG° ([3]; I=0.02, pH 7.4): -4.85 kcal/mol | ΔG° ([3]; I=0.17, pH 5.5): -4.4 kcal/mol | Kd ([3]; I=0.17, pH 5.5, 298 K): 600 ± 40 µM | ΔG° ([3]; I=0.17, pH 7.4): -4.64 kcal/mol | ΔG^u ([3]; I=0.02, pH 5.5): -7.46 kcal/mol | ΔG^u ([3]; I=0.02, pH 7.4): -7.22 kcal/mol | ΔG^u ([3]; I=0.17, pH 5.5): -6.76 kcal/mol | ΔG^u ([3]; I=0.17, pH 7.4): -7 kcal/mol | ΔG° ([5]; I=0.02, pH 5.5): -4.47 kcal/mol | Kd ([5]; I=0.02, pH 5.5, 298 K): 530 ± 50 µM | ΔG° ([5]; I=0.02, pH 7.4): -4.97 kcal/mol | ΔG° ([5]; I=0.17, pH 5.5): -3.99 kcal/mol | Kd ([5]; I=0.17, pH 5.5, 298 K): 1190 ± 110 µM | ΔG° ([5]; I=0.17, pH 7.4): -4.68 kcal/mol | difference in ΔG° between pH 5.5 and 7.4 [5, 8]: 2.9 kJ/mol | ΔG^u ([5]; I=0.02, pH 5.5): -6.84 kcal/mol | ΔG^u ([5]; I=0.02, pH 7.4): -7.34 kcal/mol | ΔG^u ([5]; I=0.17, pH 5.5): -6.36 kcal/mol | ΔG^u ([5]; I=0.17, pH 7.4): -7.05 kcal/mol

COC(=O)[C@H](CCCCN)NC(C)=O [N^α-acetyl-lysine methyl ester]
ΔG° ([1]; I=0.02, pH 5.5): -3.42 kcal/mol | Kd ([1]; I=0.02, pH 5.5, 298 K): 3100 ± 440 µM | ΔG° ([1]; I=0.02, pH 7.4): -3.75 kcal/mol | ΔG° ([1]; I=0.17, pH 5.5): -3.51 kcal/mol | Kd ([1]; I=0.17, pH 5.5, 298 K): 2600 ± 280 µM | ΔG° ([1]; I=0.17, pH 7.4): -3.42 kcal/mol | ΔG° ([4]; I=0.02, pH 5.5): -2.58 kcal/mol | Kd [4]: 12800 ± 2000 µM | ΔG° ([4]; I=0.02, pH 7.4): -2.58 kcal/mol | loss of binding energy for D1085A ([4]; compared with domains with central aspartate): 0.837 to 1.22 kcal/mol | range of ΔG° values ([2]; CR3, CR5 and CR8, two ionic strengths, pH 5.5 and 7.4): -3.8 to -3.42 kcal/mol | ΔG° ([3]; I=0.02, pH 5.5): -3.75 kcal/mol | Kd ([3]; I=0.02, pH 5.5, 298 K): 1800 ± 160 µM | ΔG° ([3]; I=0.02, pH 7.4): -3.8 kcal/mol | ΔG° ([3]; I=0.17, pH 5.5): -3.59 kcal/mol | Kd ([3]; I=0.17, pH 5.5, 298 K): 2300 ± 490 µM | ΔG° ([3]; I=0.17, pH 7.4): -3.54 kcal/mol | ΔG° ([5]; I=0.02, pH 5.5): -3.47 kcal/mol | Kd ([5]; I=0.02, pH 5.5, 298 K): 2900 ± 120 µM | ΔG° ([5]; I=0.02, pH 7.4): -3.7 kcal/mol | ΔG° ([5]; I=0.17, pH 5.5): -3.47 kcal/mol | Kd ([5]; I=0.17, pH 5.5, 298 K): 2900 ± 280 µM | ΔG° ([5]; I=0.17, pH 7.4): -3.56 kcal/mol

CCOC(=O)[C@@H](N)CCCCN [lysine ethyl ester]
binding affinity compared with lysine methyl ester [1, 10]: negligible difference | binding affinity compared with lysine methyl ester [3, 10]: negligible difference | binding affinity compared with lysine methyl ester [5, 10]: negligible difference

NCCCC[C@H](N)C(=O)O [unmodified lysine, lysine]
Kd [1]: 1050 µM | fold weaker Kd than lysine methyl ester [1]: 6 fold

Aspartate methyl ester
ΔG° ([1]; Table 3, pH 5.5): -1.51 kcal/mol | ΔG° ([1]; Table 3, pH 7.4): -1.27 kcal/mol | fold weaker Kd of D1085A variant than of CR8 [4]: ~ 3 fold | ΔG° ([4]; Table 3, pH 5.5): -0.86 kcal/mol | ΔG° ([4]; Table 3, pH 7.4): -0.789 kcal/mol | fold weaker Kd than lysine methyl ester ([2]; Table 3 domains): 65–450 fold | ΔΔG° compared with lysine methyl ester ([2]; Table 3 domains): 2.46 to 3.63 kcal/mol | perturbation of CR domain tryptophan fluorescence in presence of EDTA ([2]; titrations repeated with EDTA to remove Ca^2+, results not shown): no perturbation | ΔG° ([3]; Table 3, pH 5.5): -1.67 kcal/mol | ΔG° ([3]; Table 3, pH 7.4): -1.63 kcal/mol | Kd [3, 11]: 63000 ± 5000 µM | ΔG° ([5]; Table 3, pH 5.5): -1.48 kcal/mol | ΔG° ([5]; Table 3, pH 7.4): -1.6 kcal/mol | Kd [5, 11]: 66000 ± 11000 µM
